SF1 activator: activators of human nuclear receptor SF-1; Q13285; activation, % at 10 µM; AID 522; CHO-K1 Gal4-SF-1 LBD luciferase reporter; % increase over DMSO SF-1-specific signal; 65,000 compounds, 1.9% hits;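 active = activation above the mean activation of all tested compounds plus 3 SD, cut at about 50% in these data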
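System: CHO-K1 cells with Gal4–hSF-1 LBD chimera plus Gal4-driven luciferase; quantity: 4,000 CHO-K1 cells per well; compound: one dose, 10 µM compound, 1% DMSO; times: 20 h compound treatment, 37 °C; measured by: SteadyLite luciferase luminescence; read-out: percent activation versus DMSO; benchmarks: DMSO and mock-transfected background; replicates: one test per compound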
D1 allo mod: D1 dopamine receptor (human) allosteric modulation. AID 641. B-score at 10 µM. 58,000 compounds, 5.9% hits. HEK293 D1, CRE-luciferase, dopamine EC30 potentiation; actives deviate in either direction;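 active = luminescence count or its row- and column-corrected plate score outside the 99.7% band of the plate's sample wells, on either side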
Target sequence (P21728 whole entry, looked up): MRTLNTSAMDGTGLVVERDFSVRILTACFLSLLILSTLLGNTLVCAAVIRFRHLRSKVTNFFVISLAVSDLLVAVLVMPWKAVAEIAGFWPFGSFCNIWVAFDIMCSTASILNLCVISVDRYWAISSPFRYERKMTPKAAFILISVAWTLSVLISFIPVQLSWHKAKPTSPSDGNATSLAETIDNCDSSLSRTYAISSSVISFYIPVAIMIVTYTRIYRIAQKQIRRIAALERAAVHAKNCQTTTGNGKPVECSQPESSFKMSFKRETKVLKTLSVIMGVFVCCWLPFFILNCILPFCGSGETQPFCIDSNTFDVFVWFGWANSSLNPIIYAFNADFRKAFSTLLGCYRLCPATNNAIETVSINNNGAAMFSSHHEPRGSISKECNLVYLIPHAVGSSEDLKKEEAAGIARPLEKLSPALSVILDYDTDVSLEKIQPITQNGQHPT
RORA act: activators of human nuclear receptor RORA; P35398; CHO-K1 Gal4-RORA LBD luciferase reporter, luminescence; percent increase over mock-subtracted basal signal; activation, % at 10 µM; 65,000 compounds, 1.5% hits; AID 560;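 active = activation above the mean of all tested compounds plus 3 SD, cut at about 49% in these data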;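 also: 0% = DMSO-treated RORA cells and 100% = added signal equal to DMSO minus mock-transfected cells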
M1 agonist: M1 muscarinic receptor agonism. CHO-M1 cells, Fluo-4 calcium fluorescence, agonist mode; hits give high values. B-score at 10 µM. 64,000 compounds, 3% hits;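 active = fluorescence rise, raw or as B-score row- and column-corrected plate score, outside the 99.7% band of its plate's samples, either direction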
mHtt clearance: compounds clearing mutant huntingtin protein; 47,000 compounds, 0.42% hits; inhibition, % at 1.5 µM; HeLa Exon1htt(103Q)mCFP, aggregate imaging; zero = plate's median compound well;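 active = inhibition of aggregate fluorescence above about 70%, also judged a hit by eye on the cell image, limit read from the data, passing the limit was not always enough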;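 also: cells exposed to compound for three days before fixation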
M1 antag: M1 muscarinic receptor (rat) antagonism; 64,000 compounds, 3.4% hits; B-score at 10 µM; P08482; AID 628; CHO-M1 cells, Fluo-4 calcium, ACh EC80 antagonist mode; hits give low values;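 active = calcium fluorescence response, raw or row-and-column corrected B-score, differing from the plate sample mean either way at a set confidence level, mostly lower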
* = called active by the depositor. Only some compounds are listed: those with a hit (about 11% of all), similar ones and a draw of the others.

CCc1ccc(NC(=O)c2cccnc2)cc1 was read as SF1 activator 33, D1 allo mod -0.075, RORA act -3, M1 agonist -0.63, mHtt clearance -36 and M1 antag -0.68.
For CCOC(=O)c1c(-c2cccs2)csc1NC(C)=O the results were mHtt clearance -52.
Screening CCOC(=O)C1=C(C)N=C(/N=C/N(C)C)SC1c1ccccc1 (configuration not stated) returned SF1 activator -7, D1 allo mod 0.19, RORA act 4, M1 agonist 0.21 and M1 antag -0.014.
`COc1cc(C2C(C#N)=C(N)Oc3cc(C)oc(=O)c32)ccc1OC(=O)N1CCOCC1` (configuration not stated) gave SF1 activator -4, D1 allo mod -3.7* and RORA act -2.
CCC(C)Nc1nc(SC(C(C)=O)C(C)=O)nc(N(C)C)n1 (configuration not stated) was read as SF1 activator -5, D1 allo mod 0.23, RORA act 4, M1 agonist 1.1, mHtt clearance -48 and M1 antag -0.13.
Cc1c(-c2nc(N)nc(Nc3ccccc3F)n2)oc2ccccc12 was read as SF1 activator 73*, RORA act 108*, M1 agonist -0.0033, mHtt clearance 16 and M1 antag 0.072.
Screening Brc1ccc(-c2nnc3sc(CN4CCc5ccccc5C4)cn23)cc1 returned SF1 activator -1, D1 allo mod 1.6, RORA act 13, M1 agonist -0.58 and M1 antag 0.68.
Screening O=C1c2ccccc2C(=O)N1CCSc1nncs1 returned SF1 activator 13, D1 allo mod -0.023, RORA act 0, M1 agonist 0.24, mHtt clearance -1 and M1 antag -0.059.
For O=C(c1cc(-c2ccc(Cl)cc2)on1)N1CCOCC1 the results were SF1 activator -5, D1 allo mod -3.4, RORA act 37, M1 agonist -0.28, mHtt clearance -5 and M1 antag -0.42.
Screening Cc1cc(Cl)ccc1Oc1cccc(C(=O)/C(C#N)=C/N(C)C)c1 returned mHtt clearance 34.
CCc1ccc(NC(=O)c2cnc3n(c2=O)CCS3)cc1 was read as SF1 activator 50*, D1 allo mod -2.5, RORA act 40, M1 agonist 0.69 and M1 antag -0.3.
For Clc1ccccc1-c1nc(-c2cccnc2)no1 the results were SF1 activator 47, D1 allo mod -1.5*, RORA act 40, M1 agonist 1.2, mHtt clearance -103 and M1 antag 0.99.
Screening CCCn1c(SCC(=O)Nc2ccccc2N2CCCCC2)nc2c1c(=O)n(C)c(=O)n2C returned SF1 activator 7, D1 allo mod 0.38, RORA act 13, M1 agonist 0.98, mHtt clearance 1 and M1 antag -0.76.
`O=C(Nc1ccc(-c2cn3ccsc3n2)cc1)c1ccc(F)c(S(=O)(=O)N2CCOCC2)c1` gave SF1 activator 57*, RORA act 42, M1 agonist -0.74 and M1 antag -0.29.
O=C(c1cc(-c2ccc3c(c2)OCO3)on1)N1CCOCC1 was read as SF1 activator 2, D1 allo mod -4.5*, RORA act 2, M1 agonist -0.12, mHtt clearance -33 and M1 antag 0.23.
Screening Nc1nc(-c2ccc3c(c2)OCCO3)cs1 returned SF1 activator 64*, D1 allo mod -0.23, RORA act 50*, M1 agonist -0.3 and M1 antag 0.061.
Screening CC(=O)Nc1cccc(C(=O)NC(C)c2ccc(S(N)(=O)=O)cc2)c1 (configuration not stated) returned mHtt clearance -4.
Screening C#CCOC(=O)c1ccccc1C(=O)n1nnc2ccccc21 returned SF1 activator 2, D1 allo mod -0.52, RORA act -26, M1 agonist -2.3* and M1 antag 0.34.
Screening Cc1cc(N2CCN(C(=O)c3ccco3)CC2)nc(-c2ccccc2)n1 returned SF1 activator -3, D1 allo mod -3.7* and RORA act 13.
`N#Cc1c(C(F)(F)F)cc(-c2ccccc2)nc1SCC(=O)Nc1sc2c(c1C#N)CCC2` gave mHtt clearance -331.
For Nc1c(C(=O)NCCN2CCOCC2)c2nc3ccccc3nc2n1-c1ccc2c(c1)OCO2 the results were SF1 activator -7, D1 allo mod 0.26, RORA act 55*, M1 agonist -0.14 and M1 antag 0.0078.
`c1ccc(OCCOc2ncnc3sccc23)cc1` gave SF1 activator 53*, D1 allo mod 0.59, RORA act 39, M1 agonist 0.0077, mHtt clearance 32 and M1 antag -0.051.
CN(C(=S)Nc1ccc(F)cc1)C1(c2ccccc2Cl)CCCCC1=O (configuration not stated) was read as mHtt clearance -25.
CCOc1ccc(NC(=O)CCC(=O)OC)cc1 was read as SF1 activator 0, D1 allo mod -0.26, RORA act 9, M1 agonist -0.5, mHtt clearance -14 and M1 antag 1.
For CCCCCCC(=O)c1c(C)[nH]c(C(=O)OCC)c1C the results were SF1 activator 53*, D1 allo mod 0.48, RORA act 9, M1 agonist -0.43 and M1 antag -0.57.
`Cc1ccc2ccc(C3C(=O)c4ccccc4C3=O)nc2c1` gave mHtt clearance -32.
Screening COc1ccc2noc3c2c1C(=O)c1ccccc1-3 returned SF1 activator 7, D1 allo mod 5*, RORA act -8, M1 agonist 354* and M1 antag -12*.
`O=C(Nc1cccc(C(F)(F)F)c1)c1cccnc1` gave SF1 activator 10, D1 allo mod -0.7, RORA act 17 and mHtt clearance -62.
For N#Cc1nc(COc2ccccc2)oc1NCCCn1ccnc1 the results were SF1 activator 16, D1 allo mod 0.1, RORA act 26, M1 agonist -0.16, mHtt clearance 47 and M1 antag 0.34*.
For Cc1cccc(-n2ncc3c(N(CCO)CCO)ncnc32)c1 the results were SF1 activator 19, D1 allo mod -0.84, RORA act 68*, M1 agonist -1.8 and M1 antag -0.4.
`COC(=O)c1ccc(CC(=O)c2c(C)cc(O)cc2O)o1` gave SF1 activator -6, D1 allo mod 1.3, RORA act -9, M1 agonist -0.016 and M1 antag -0.33.
`O=C(COc1ccc(-n2cnnn2)cc1)NC(=O)NCc1ccccc1` gave SF1 activator 6, D1 allo mod -4.4*, RORA act -7, M1 agonist -0.77, mHtt clearance 31 and M1 antag 0.47.

Compound activity deposited in PubChem by several laboratories.
